# High-throughput results from PubChem.
# APP transl inh: inhibitors of APP translation via 5'UTR reporter, primary screen, APP 5'UTR luciferase, SH-SY5Y cells | SH-SY5Y APP 5'UTR-luciferase reporter, luminescence | inhibition, % at 2 µM | 0.82% of 190,000 active | AID 1285, 2008;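 active = inhibition above a set limit, derived from the sample mean plus 3 SD, cut at about 45% in these data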
# Lmaj promast: Leishmania major promastigote growth inhibition, primary screen | Leishmania major promastigotes, resazurin fluorescence viability | 9% of 200,000 active | inhibition, % at 10 µM; in the data active = inhibition above about 50%;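 note: promastigotes grown with compound for 44 hours at 28 °C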
# Ba/F3 V617F tox: reduced viability of JAK2V617F-dependent Ba/F3 cells, primary screen, JAK2V617F inhibitor project, cell-based, Ba/F3 EpoR-JAK2V617F, luminescence; ATP luminescence; inhibition, % at 5.6 µM; 1.1% of 220,000 active; AID 1446, 2008;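 active = inhibition above the campaign mean plus 3 SD over all tested compounds, cut at about 24% in these data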;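 note: cytokine-independent growth of Ba/F3 cells driven by EpoR plus mutant JAK2; 0% = DMSO-treated cells and 100% = JAK inhibitor I control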
# MT stabilizer: microtubule stabilizers in HeLa cells, primary screen, imaging, high-content imaging. HeLa tubulin immunostaining HCS, 24 h; share of cells brighter than vehicle mean+2SD. % tubulin-high responders, % at 10 µM. 0.83% of 200,000 active;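 active = plate Z-score above 3 for both tubulin-high and condensed-nucleus cell shares, with cell loss under 80%, at 10 µM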;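 note: anti alpha tubulin signal scored within the nucleus-defined area of each cell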
# BaF3 parental: parental Ba/F3 cell viability inhibition, counter-screen for JAK2V617F inhibitor project, murine pro-B, CellTiter-Glo luminescence; AID 1486, 2009; CellTiter-Glo ATP luminescence; inhibition, % at 5.6 µM; 1.1% of 220,000 active;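 active = inhibition above a per-campaign cutoff, the mean inhibition of all tested compounds plus 3 SD, cut at about 27% in these data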;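 note: 0% = DMSO wells and 100% = JAK Inhibitor I control wells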
# b-catenin transl: modulators of beta-catenin nuclear translocation, primary screen, imaging, HeLa cells, immunofluorescence, high-content. nuclear translocation activity, % at 5 µM. 0.3% of 190,000 active. AID 1665, 2009;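 active = nuclear translocation activity above 50% at 5 µM, with a well cell count of 50 or more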;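 note: per-cell ratio of nuclear to cytoplasmic median beta-catenin stain intensity; plate controls were DMSO negative control for no effect and GSK-3 inhibitor IX positive control for full effect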
#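 Test system: human HeLa cells, endogenous beta-catenin. Times: 24 h compound exposure, 37°C. Measured by: beta-catenin immunofluorescence imaging with DAPI.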
# * marks the source's active call; other numbers are inactive results; · = no result given; ! = a repeat was not active. A selection: hits, their analogues and other compounds. The true share with any hit is near 9.6%.
SMILES,APP transl inh,Lmaj promast,Ba/F3 V617F tox,MT stabilizer,BaF3 parental,b-catenin transl
O=C(NCc1cccnc1)c1ccc(S(=O)(=O)N2CCCCC2)cc1,18,-2,-1,1,4,-1
OCCNCCOc1ccccc1F,4,-6,-3,3,1,-2
Cc1ccc(OCC(=O)Nn2c(C)nc3ccccc3c2=O)c(C(C)C)c1,2,-4,1,3,1,-1
COc1cc(NC(=O)c2cccs2)c(C(=O)OCC(=O)c2cc(C)n(-c3ccc(F)cc3)c2C)cc1OC,-17,90*,-2,3,3,1
NNC(=O)c1cc2c(s1)CCCCCC2,70*,1,-3,3,5,0
Cc1ccc2nc(SCC(=O)c3ccc4c(c3)OCO4)[nH]c2c1,11,84*,-1,2,3,1
O=C(CN1CCN(c2ccc(O)cc2)CC1)Nc1ccc(SC(F)F)cc1,-7,57*,-2,2,9,9
Cc1cccc(NC(=O)C2(c3cccs3)CCOCC2)n1,-12,-4,-1,8,-1,-1
CCc1ccc(C(=O)COC(=O)[C@@H](NC(N)=O)[C@@H](C)CC)cc1,-50,-2,-2,2,0,-6
COc1ccc2c(C=Nc3c(C)n(C)n(-c4ccccc4)c3=O)c(O)n(Cc3ccco3)c(=O)c2c1,-4,76*!,0,5,-2,0
COc1ccc(C(=O)C2CCCN(C(=O)/C=C/c3ccccn3)C2)c(C)c1 (stereo not drawn),-13,2,3,2,2,-1
CCN(CC)S(=O)(=O)c1cc(NC(=O)C(C)OC(=O)c2[nH]c(C)c(C(C)=O)c2C)ccc1C (stereo not drawn),0,95*,-1,2,5,-2
COc1cccc(Oc2ccc(C(F)(F)F)cc2N)c1,-39,-3,0,4,3,-1
CCOC(=O)c1c(C)n(C)c2ccc(OC)c(NC(=O)CCN3CCSCC3)c12,-3,2,-4,2,2,·
O=C(CSc1nc2cc(Cl)ccc2s1)NC1CCCc2ccccc21 (stereo not drawn),7,2,0,2,6,-1
COc1ccc(CNCC(=O)Nc2sccc2C#N)cc1,-4,-4,2,5,-1,0
Cc1ccc2[nH]c(=O)c(CN(Cc3ccc4c(c3)OCO4)Cc3nnnn3C3CCCC3)cc2c1,9,64*,3,6,8,-2
O=C(CCN1C(=O)COc2ccccc21)N1CCN(c2ccccc2)CC1,15,4,5,3,5,-1
c1ccc2[nH]c(NN=C3CCCCCC3)nc2c1,-46,75*,-1,4,1,2
Cc1ccc(C)c(-n2nnnc2Sc2nnnn2-c2ccccc2)c1,17,98*,3,1,4,·
CCOC(=O)N1CCC(NC(=O)c2ccc(CNS(=O)(=O)c3ccc(F)cc3)cc2)CC1,4,0,0,3,3,-2
CC1CCc2c(C(=O)OCC(=O)Nc3cccc(S(=O)(=O)N4CCCCCC4)c3)csc2C1 (stereo not drawn),-12,83*,-4,2,1,·
S=c1[nH]ncn2c1cc1oc3ccccc3c12,-25,-4,1,8,6,-5
CC(C)c1ccc(/C=N/NC(=O)c2ccccc2Cl)cc1,61*,1,23,23*,5,-1
CC1(C)Cc2c(c(N3CCOCC3)nc3sc4c(=O)[nH]cnc4c23)CS1,0,14,3,5,3,-3
SMILES,APP transl inh,Lmaj promast,Ba/F3 V617F tox,MT stabilizer,BaF3 parental,b-catenin transl
S=C(Nc1cccc(Cl)c1)N(CCCN1CCCC1)Cc1cccn1Cc1ccc(Cl)cc1,-19,100*,18,4,17,0
CCC(=O)Nc1ccc(N/C(N)=N/c2nc(C)cc(C)n2)cc1,·,·,-2,·,3,0
COc1ccc(C(=O)/C=C2\Sc3ccccc3N2C)cc1,-195,-3,2,2,4,0
O=C(Nc1ccccc1F)C(=Cc1sc(N2CCOCC2)nc1-c1ccccc1)C(=O)Nc1ccccc1F,6,53*,-4,12,0,-3
COc1ccc(-c2c(C(C)=O)c(C)nc3sc4c(=N)n(N)cnc4c23)cc1,-10,62*,-6,3,-1,0
O=C(Nc1ccc2c(c1)CCC2)c1ccccc1,-172,-1,-1,5,5,1
COc1ccc(NC(=O)C2CSC(C)(C)N2C=O)cc1 (stereo not drawn),-4,-6,-2,2,5,1
CN(Cc1ccc(Cl)s1)C(=O)CCl,19,84*,6,3,3,4
CC1CCCC(C)N1CC(C)(C)NS(=O)(=O)c1ccc(Cl)cc1 (stereo not drawn),4,88*,0,2,4,-5
Cc1ccc(C)c(OCC(=O)Nc2ccc(S(=O)(=O)Nc3ccccn3)cc2)c1,-4,-3,-5,2,0,0
CCn1ccc2cc(OC)ccc2c1=S,-15,-3,0,2,4,2
CCOC(=O)N1CCN(c2nc(N(c3ccccc3)c3ccccc3)nc(-n3ccnc3)n2)CC1,·,·,0,·,4,-1
CCCc1nn(C)c(C(=O)Nc2cccc3ccccc23)c1Cl,-38,0,2,4,6,-3
CCOC(=O)C(=NCCOC)NNc1cc(Cl)ccc1Cl,14,-5,-4,1,1,-2
N=c1n(Cc2ccccc2)c2ccccc2n1Cc1ccccc1,-3,99*,4,3,0,·
C=CCNCCCCOc1ccc(OCc2ccccc2)cc1,-71,99*,3,5,1,0
CCOc1ccc(S(=O)(=O)NNC(=S)Nc2ccc(Br)cc2)cc1,3,62*,-2,3,-4,1
COC(=O)Cc1n[nH]c(=O)c2ccccc12,12,1,-2,2,3,2
COc1ccc(C2C([N+](=O)[O-])=C(C)N(C)C(=O)N2C)cc1OC (stereo not drawn),2,20,1,2,7,1
Cc1ccc(O)c(-c2cc(C(=O)NCc3ccc4c(c3)OCO4)[nH]n2)c1,8,-4,-4,2,8,-4
COc1ccc(NS(=O)(=O)c2ccc(NC(=S)NC(=O)c3ccc(Br)cc3)cc2)nn1,7,85*,5,4,7,0
CCN(CC)S(=O)(=O)c1ccc(N2CCOCC2)c(NC(=O)Cc2cccc3ccccc23)c1,-5,95*,-5,5,4,0
Cc1ccc(N2C(=O)NC(C(F)(F)F)(C(F)(F)F)C3=C2CC(C)(C)CC3=O)cc1,3,51*,-1,6,4,0
NC(=O)c1c(/N=C/c2cccs2)sc2c1CCCC2,·,·,-5,·,-6,0
CCOC(=O)C1(CCc2ccccc2)CCN(Cc2ccc(OC)cc2)CC1,-13,85*,1,3,8,2
O=C(CNC(=O)c1ccc(S(=O)(=O)N2CCCC2)cc1)N/N=C/c1ccc(F)cc1,19,55*,4,2,7,-3
CN(C)CCCN1C(=O)c2cccc3c([N+](=O)[O-])ccc(c23)C1=O,80*,100*,95*,1,79*,-2
